Our source for the folding enthalpy and Tm values is the array DNA melting data of Ke et al. (doi:10.1101/2024.01.08.574731).

Series [1] is described as follows: folding enthalpy; higher = less favourable; fluorescence melt of hairpins on a sequencing array, two-state fit. The conditions noted are these: sodium 0.088 M. Summed up: (§1)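 Two-state fits, bootstrapped, provided melting temperature and folding enthalpy from Cy3 fluorescence normalised to pre-quench Cy3 and to control constructs. Library hairpins with annealed Cy3 and quencher oligos were imaged on a sequenced MiSeq flow cell in 50 mM Na-HEPES pH 8.0, 25 mM NaCl, at 2.5 °C intervals up to 60 °C. Four replicates were combined with inverse-variance weighting. A 9.35 °C upward shift was applied to fitted temperatures to match UV melts.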

Series [2] in a line: melting temperature; fluorescence melt of hairpins on a sequencing array, two-state fit, raised by 9.35 °C to match UV melts. The conditions noted are these: sodium 0.088 M. An outline of the steps:
as §1

Consider GTCCGGCGAAAGCCTGAC (((.(((....))).))), for which, in series [1], the folding enthalpy is -87.7 kJ/mol. The Tm in series [2] amounted to 51.8 °C.
Regarding GTCCGGGGAAACCTGGGC (.((.((....)).)).), the folding enthalpy in series [1] was -125 kJ/mol. The Tm in series [2] was determined as 48.3 °C.
In the same order, the values of GTCCGGGGAAACTCGGAC (((((.(....).))))) are -171 kJ/mol and 58.9 °C.
The corresponding values for GTCCGGGGAAACTCGGGC (.(((.(....).))).) are -89.7 kJ/mol and 47.8 °C.
With GTCCGTCGAAAGACCGAC (((.(((....))).))), the folding enthalpy in series [1] was -90 kJ/mol. Also, in series [2], the Tm amounted to 42.8 °C.
In the same order, the values of GTCCGTCGAAAGACTGAC (((.(((....))).))) are -119 kJ/mol and 47.8 °C.
Consider GTCCGTGGAAACGTGGAC ((((..(....)..)))), for which the folding enthalpy in series [1] was -89.9 kJ/mol. The Tm in series [2] turned out to be 45.4 °C.
The corresponding values for GTCCTACGAAAGTAAGAC (((.(((....))).))) are -114 kJ/mol and 37 °C.
In the same order, the values of GTCCTAGGAAACCAGGAC (((((.(....).))))) are -120 kJ/mol and 45.3 °C.
In the same order, the values of GTCCTCACGAAAGTGGAC (((..(((....)))))) are -71.9 kJ/mol and 43 °C.
In the case of GTCCTCCGAAAGGAGAC (((.(((....)))))), the folding enthalpy in series [1] was -66.4 kJ/mol. Also, the Tm in series [2] worked out at 47.5 °C.
The corresponding values for GTCCTCGAAAGAGTCGAC ((((((....)))..))) are -51.4 kJ/mol and 32.3 °C.
The corresponding values for GTCCTCGGAAACGAGGGC (.(((((....))))).) are -127 kJ/mol and 62.3 °C.
The corresponding values for GTCCTGAAAAGGAC (((((....))))) are -130 kJ/mol and 55.9 °C.
GTCCTGACGAAAGTCGAC (((..(((....)))))): in series [1], the folding enthalpy was -43 kJ/mol. Further, the Tm in series [2] is 29.1 °C.
On to GTCCTGCGAAAGCACGAC (((.(((....))).))), for which the folding enthalpy in series [1] is -89.5 kJ/mol. The Tm in series [2] is 42.6 °C.
GTCCTGCGAAAGCATGAC (((.(((....))).))): the folding enthalpy in series [1] was -109 kJ/mol. In addition, in series [2], the Tm was found to be 49.9 °C.
The corresponding values for GTCCTGGGAAACCAGAAC ((.((((....)))).)) are -82.3 kJ/mol and 35.5 °C.
The corresponding values for GTCCTGGGAAACTAGGAC (((((.(....).))))) are -179 kJ/mol and 49.1 °C.
In the same order, the values of GTCCTTGAAAAAGGAC ((((((....)))))) are -139 kJ/mol and 56 °C.
As to GTCCTTGGAAACAAAGAC (((.(((....))).))), in series [1], the folding enthalpy is -55.5 kJ/mol. In addition, in series [2], the Tm was 30.4 °C.
The corresponding values for GTCGAAACGAAAGTTGAC (((..(((....)))))) are -77.5 kJ/mol and 37.2 °C.
Consider GTCGAAGGAAACTTCGAC (((((((....))))))), for which the folding enthalpy in series [1] is -203 kJ/mol. The Tm in series [2] turned out to be 62.2 °C.
The corresponding values for GTCGACGAAAGTCAAGAC ((((((....)))..))) are -85.2 kJ/mol and 43.8 °C.
On to GTCGACGAAAGTCAGAC ((((((....))).))), for which the folding enthalpy in series [1] was -147 kJ/mol. Moreover, in series [2], the Tm is 52.3 °C.
The corresponding values for GTCGACGAAAGTCAGGAC ((((((....)))..))) are -73.5 kJ/mol and 41.7 °C.
GTCGACGAAAGTCATGAC ((((((....)))..))): the folding enthalpy in series [1] is -65.4 kJ/mol. Also, the Tm in series [2] stood at 40.7 °C.
In the same order, the values of GTCGACGAAAGTCTGGAC ((((((....)))..))) are -67.5 kJ/mol and 39.8 °C.
The corresponding values for GTCGAGAAATCGAC (((((....))))) are -112 kJ/mol and 55.5 °C.
In the same order, the values of GTCGAGGGAAACCCCGAC ((((.((....)).)))) are -163 kJ/mol and 52 °C.
With GTCGAGGGAAACCTTGGC (.(.(((....))).).), the folding enthalpy in series [1] was -91 kJ/mol. In addition, the Tm in series [2] amounted to 36 °C.
Turning to GTCGATCGAAAGATGGAC (((.(((....))).))), the folding enthalpy in series [1] was -118 kJ/mol. In addition, the Tm in series [2] was 48.6 °C.
The corresponding values for GTCGATCGAAAGATTGAC (((.(((....))).))) are -217 kJ/mol and 53.6 °C.
In the same order, the values of GTCGATGCGAAAGCAGAC (((..(((....)))))) are -67.2 kJ/mol and 46 °C.
On to GTCGATGGAAACGTTGAC (((.(.(....).).))), for which the folding enthalpy in series [1] was -85.6 kJ/mol. Moreover, the Tm in series [2] came out at 34.6 °C.
On to GTCGCAGCGAAAGCTGAC (((..(((....)))))), for which the folding enthalpy in series [1] was -38.5 kJ/mol. In addition, the Tm in series [2] was 37.1 °C.
